# Data: ChEMBL document CHEMBL1129609, “Synthesis and antiviral activity evaluation of some new aminoadamantane derivatives. 2” (1996)
# Tests used:
# HEF [1] = experiment: Antiviral activity of compound was tested against vesicular virus infected HEF cell lines.; assay type: functional; details: Homo sapiens
# Summary of the method: (§1)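 Human embryonic fibroblasts, from embryonic lung or embryonic skin-muscle, infected with the virus. Endpoint is the minimum inhibitory concentration that reduces virus-induced cytopathicity by 50%. Values are averages of at least two separate experiments.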
# HeLa [2] = experiment: Antiviral activity of compound was tested against polio-1 virus infected HeLa cell lines.; assay type: functional; details: Homo sapiens
# Summary of the method: (§2)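 Vero (African green monkey kidney), HeLa (human epithelial) or HEL (human embryonic lung) cell monolayers infected with the virus. Readout is the minimum inhibitory concentration that reduces virus-induced cytopathicity by 50%. Values are averages of at least two separate experiments.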
# MDCK [3] = experiment: Antiviral activity of compound was tested against influenza […] virus infected MDCK cell lines; assay type: functional; details: Canis lupus familiaris
# HeLa [4] = experiment: Antiviral activity of compound was tested against morphology virus infected HeLa cell lines.; assay type: functional; details: Homo sapiens
# HEL [5] = experiment: Antiviral activity of compound was tested against HCMV virus infected HEL cell lines.; assay type: functional; details: Homo sapiens; summary of the method: as §2
# HEF [6] = experiment: Antiviral activity of compound was tested against morphology virus infected HEF cell lines.; assay type: functional; details: Homo sapiens
# HEF [7] = experiment: Antiviral activity of compound was tested against HSV-2 virus infected HEF cell lines.; assay type: functional; details: Homo sapiens; summary of the method: as §1
# HEL [8] = experiment: Antiviral activity of compound was tested against TK+VZV virus infected HEL cell lines.; assay type: functional; details: Homo sapiens; summary of the method: as §2
# [9] = Antiviral activity against influenza A,H2N2 virus infected MDCK cell lines.; assay type: functional
# HeLa [10] = experiment: Antiviral activity of compound was tested against stomatitis virus infected HeLa cell lines.; assay type: functional; details: Homo sapiens; summary of the method: as §2
# Vero [11] = experiment: Antiviral activity of compound was tested against Coxsackie B4 virus infected vero cell lines.; assay type: functional; details: Chlorocebus sabaeus; summary of the method: as §2
# MDCK [12] = experiment: Antiviral activity of compound was tested against influenza A,H3N2 virus infected MDCK cell lines.; assay type: functional; details: Canis lupus familiaris
# Vero [13] = experiment: Antiviral activity of compound was tested against reo1 virus infected vero cell lines.; assay type: functional; details: Chlorocebus sabaeus; summary of the method: as §2
# HEF [14] = experiment: Antiviral activity of compound was tested against vaccinia virus infected HEF cell lines.; assay type: functional; details: Homo sapiens; summary of the method: as §1
# Vero [15] = experiment: Antiviral activity of compound were tested against semliki forest virus infected vero cell lines.; assay type: functional; details: Chlorocebus sabaeus; summary of the method: as §2
# MDCK [16] = experiment: Antiviral activity tested against influenza A,H1N1 virus infected MDCK cell lines.; assay type: functional; details: Canis lupus familiaris
# HEL [17] = experiment: Antiviral activity of compound was tested against proliferation virus infected HEL cell lines.; assay type: functional; details: Homo sapiens
# HeLa [18] = experiment: Antiviral activity of compound was tested against Coxsackie B4 virus infected HeLa cell lines.; assay type: functional; details: Homo sapiens; summary of the method: as §2
# CCRF-CEM [19] = experiment: Antiviral activity of compound was tested against viability virus infected CEM cell lines.; assay type: functional; details: Homo sapiens
# CCRF-CEM [20] = experiment: Antiviral activity of compound was tested against HIV-1 virus infected CEM cell lines.; assay type: functional; details: Homo sapiens
# HEF [21] = experiment: Antiviral activity of compound was tested against TK-HSV-1 virus infected HEF cell lines.; assay type: functional; details: Homo sapiens; summary of the method: as §1
# CCRF-CEM [22] = experiment: Antiviral activity of compound were tested against HIV-2 virus infected CEM cell lines.; assay type: functional; details: Homo sapiens
# MDCK [23] = experiment: Antiviral activity of compound was tested against morphology virus infected MDCK cell lines.; assay type: functional; details: Canis lupus familiaris
# Vero [24] = experiment: Antiviral activity of compound was tested against sindbis virus infected vero cell lines.; assay type: functional; details: Chlorocebus sabaeus; summary of the method: as §2
# Vero [25] = experiment: Antiviral activity of compound was tested against parainfluenza 3,[…] virus infected Vero cell lines.; assay type: functional; details: Chlorocebus sabaeus; summary of the method: as §2
# Vero [26] = experiment: Antiviral activity of compound was tested against morphology virus infected Vero cell lines.; assay type: functional; details: Chlorocebus sabaeus
# HEL [27] = experiment: Antiviral activity of compound was tested against TK-VZV virus infected HEL cell lines.; assay type: functional; details: Homo sapiens; summary of the method: as §2
# Human alphaherpesvirus 1 [28] = experiment: Antiviral activity against TK-HSV-1 virus infected HEF cell lines.; assay type: functional; summary of the method: as §1
# Human alphaherpesvirus 1 [29] = experiment: Antiviral activity against HSV-1 virus infected HEF cell lines.; assay type: functional; summary of the method: as §1
# Human alphaherpesvirus 2 = experiment: Antiviral activity against HSV-2 virus infected HEF cell lines.; assay type: functional; summary of the method: as §1
# [30] = test system: Human immunodeficiency virus 2; experiment: Antiviral activity against HIV-2 virus infected CEM cell lines.; assay type: functional, CCRF-CEM
# Human respirovirus 3 = experiment: Antiviral activity against parainfluenza 3 virus infected Vero cell lines.; assay type: functional; summary of the method: as §2
SMILES,MIC50 (HEF [1]) [µg/mL],MIC50 (HeLa [2]) [µg/mL],MIC50 (MDCK [3]) [µg/mL],MIC50 (HeLa [4]) [µg/mL],MIC50 (HEL [5]) [µg/mL],MIC50 (HEF [6]) [µg/mL],MIC50 (HEL [8]) [µg/mL],MIC50 [9] [µg/mL],MIC50 (HeLa [10]) [µg/mL],MIC50 (Vero [11]) [µg/mL],MIC50 (MDCK [12]) [µg/mL],MIC50 (Vero [13]) [µg/mL],MIC50 (HEF [14]) [µg/mL],MIC50 (Vero [15]) [µg/mL],MIC50 (MDCK [16]) [µg/mL],MIC50 (HEL [17]) [µg/mL],MIC50 (HeLa [18]) [µg/mL],MIC50 (CCRF-CEM [19]) [µg/mL],MIC50 (CCRF-CEM [20]) [µg/mL],MIC50 (MDCK [23]) [µg/mL],also measured
CN(C)CC1CCN(C23CC4CC(CC(C4)C2)C3)C1 (stereo not given),> 10,> 200,> 100,400,> 20,40,> 20,16.1,> 200,> 100,> 100,> 100,> 10,> 100,> 36,> 50,> 200,79,> 23,400,MIC50 (HEF [7]): > 10 µg/mL; MIC50 (HEF [21]): > 10 µg/mL; MIC50 (CCRF-CEM [22]): > 40 µg/mL; MIC50 (Vero [24]): > 100 µg/mL; MIC50 (Vero [25]): > 100 µg/mL; MIC50 (Vero [26]): > 400 µg/mL; MIC50 (HEL [27]): > 50 µg/mL
CN(C)CC1CCCN1C12CC3CC(CC(C3)C1)C2 (stereo not given),> 200,> 400,60,> 400,> 50,> 400,> 50,32.5,> 400,> 400,73,> 400,> 200,> 400,> 70,> 50,> 400,> 200,115,> 250,MIC50 (Human alphaherpesvirus 1 [28]): > 200 µg/mL; MIC50 (Human alphaherpesvirus 1 [29]): > 200 µg/mL; MIC50 (Human alphaherpesvirus 2): > 200 µg/mL; MIC50 [30]: > 200 µg/mL; MIC50 (Vero [24]): > 400 µg/mL; MIC50 (Human respirovirus 3): > 400 µg/mL; MIC50 (Vero [26]): > 400 µg/mL; MIC50 (HEL [27]): > 50 µg/mL
